Measurements taken from ChEMBL document CHEMBL1287774, “Discovery of new azaindole-based PI3Kα inhibitors: apoptotic and antiangiogenic effect on cancer cells” (Bioorg Med Chem Lett, 2010).
Blank lines part the entries; values can stand above or below the compound they belong to.

Columns and labels:
[1] = target: Phosphatidylinositol 4,5-bisphosphate 3-kinase catalytic subunit alpha isoform (Homo sapiens, UniProt P42336); test: Inhibition of PI3Kalpha
SK-BR-3 = test: Antiproliferative activity against human SKBR3 cells by MTT assay; format: functional, cell-based
Summary of the method: (§1)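 Human breast cancer cultures (T47D, SK-BR3, MCF-7) exposed to compound. Cell viability is read by MTT and expressed as growth IC50.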

T47D [2] = test: Antiproliferative activity against human T47D cells by MTT assay; format: functional, cell-based; summary of the method: as §1
MCF7 = test: Antiproliferative activity against human MCF7 cells assessed as by MTT assay; format: functional, cell-based; summary of the method: as §1
T47D [3] = test: Induction of apoptosis in human T47D cells assessed as increase in non-viable cells at 50 uM after 24 hrs using annexin-V FITC and PI staining by flow cytometric analysis relative to control; format: functional
Summary of the method: (§2)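 T47D cells treated with various compound concentrations for 24 h, then stained with Annexin V-FITC and PI and analysed by flow cytometry. Early-apoptotic cells are Annexin V-positive/PI-negative. Changes are expressed relative to untreated control.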

T47D [4] = test: Induction of apoptosis in human T47D cells assessed as increase in early apoptotic cells at 1 uM after 24 hrs using annexin-V FITC and PI staining by flow cytometric analysis relative to control; format: functional; summary of the method: as §2
T47D [5] = test: Induction of apoptosis in human T47D cells assessed as decrease in viable cells at 50 uM after 24 hrs using annexin-V FITC and PI staining by flow cytometric analysis relative to control; format: functional; summary of the method: as §2
T47D [6] = test: Induction of apoptosis in human T47D cells assessed as decrease in viable cells at 10 uM after 24 hrs using annexin-V FITC and PI staining by flow cytometric analysis relative to control; format: functional; summary of the method: as §2
T47D [7] = test: Induction of apoptosis in human T47D cells assessed as increase in late apoptotic cells at 1 uM after 24 hrs using annexin-V FITC and PI staining by flow cytometric analysis relative to control; format: functional; summary of the method: as §2
HUVEC [8] = test: Antiangiogenic activity against HUVEC assessed as inhibition of tubular network formation on matrigels beds; format: functional, cell-based; details: Homo sapiens
Summary of the method: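 HUVECs plated onto Matrigel beds and treated with DMSO vehicle or compound at 0.1, 1 and 10 µM. Read-out is formation of a capillary-like tubular network, assessed from representative images.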

T47D [9] = test: Induction of apoptosis in human T47D cells assessed as increase in non-viable cells at 1 uM after 24 hrs using annexin-V FITC and PI staining by flow cytometric analysis relative to control; format: functional; summary of the method: as §2
T47D [10] = test: Induction of apoptosis in human T47D cells assessed as increase in early apoptotic cells at 10 uM after 24 hrs using annexin-V FITC and PI staining by flow cytometric analysis relative to control; format: functional; summary of the method: as §2
HUVEC [11] = test: Antiangiogenic activity against HUVEC assessed as inhibition of wound-induced migration of cells to non-wounded region; format: functional, cell-based; details: Homo sapiens
Summary of the method: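 HUVEC wound-induced migration assay. Migration is quantified by counting the cells that moved beyond the reference line into the non-wounded region.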

T47D [12] = test: Induction of apoptosis in human T47D cells assessed as increase in early apoptotic cells at 50 uM after 24 hrs using annexin-V FITC and PI staining by flow cytometric analysis relative to control; format: functional; summary of the method: as §2
T47D [13] = test: Induction of apoptosis in human T47D cells assessed as increase in non-viable cells at 10 uM after 24 hrs using annexin-V FITC and PI staining by flow cytometric analysis relative to control; format: functional; summary of the method: as §2
T47D [14] = test: Induction of apoptosis in human T47D cells assessed as increase in late apoptotic cells at 10 uM after 24 hrs using annexin-V FITC and PI staining by flow cytometric analysis relative to control; format: functional; summary of the method: as §2
T47D [15] = test: Induction of apoptosis in human T47D cells assessed as increase in late apoptotic cells at 50 uM after 24 hrs using annexin-V FITC and PI staining by flow cytometric analysis relative to control; format: functional; summary of the method: as §2
T47D [16] = test: Induction of apoptosis in human T47D cells assessed as decrease in viable cells at 1 uM after 24 hrs using annexin-V FITC and PI staining by flow cytometric analysis relative to control; format: functional; summary of the method: as §2

Chain of Phosphatidylinositol 4,5-bisphosphate 3-kinase catalytic subunit alpha isoform (P42336 whole entry, canonical isoform): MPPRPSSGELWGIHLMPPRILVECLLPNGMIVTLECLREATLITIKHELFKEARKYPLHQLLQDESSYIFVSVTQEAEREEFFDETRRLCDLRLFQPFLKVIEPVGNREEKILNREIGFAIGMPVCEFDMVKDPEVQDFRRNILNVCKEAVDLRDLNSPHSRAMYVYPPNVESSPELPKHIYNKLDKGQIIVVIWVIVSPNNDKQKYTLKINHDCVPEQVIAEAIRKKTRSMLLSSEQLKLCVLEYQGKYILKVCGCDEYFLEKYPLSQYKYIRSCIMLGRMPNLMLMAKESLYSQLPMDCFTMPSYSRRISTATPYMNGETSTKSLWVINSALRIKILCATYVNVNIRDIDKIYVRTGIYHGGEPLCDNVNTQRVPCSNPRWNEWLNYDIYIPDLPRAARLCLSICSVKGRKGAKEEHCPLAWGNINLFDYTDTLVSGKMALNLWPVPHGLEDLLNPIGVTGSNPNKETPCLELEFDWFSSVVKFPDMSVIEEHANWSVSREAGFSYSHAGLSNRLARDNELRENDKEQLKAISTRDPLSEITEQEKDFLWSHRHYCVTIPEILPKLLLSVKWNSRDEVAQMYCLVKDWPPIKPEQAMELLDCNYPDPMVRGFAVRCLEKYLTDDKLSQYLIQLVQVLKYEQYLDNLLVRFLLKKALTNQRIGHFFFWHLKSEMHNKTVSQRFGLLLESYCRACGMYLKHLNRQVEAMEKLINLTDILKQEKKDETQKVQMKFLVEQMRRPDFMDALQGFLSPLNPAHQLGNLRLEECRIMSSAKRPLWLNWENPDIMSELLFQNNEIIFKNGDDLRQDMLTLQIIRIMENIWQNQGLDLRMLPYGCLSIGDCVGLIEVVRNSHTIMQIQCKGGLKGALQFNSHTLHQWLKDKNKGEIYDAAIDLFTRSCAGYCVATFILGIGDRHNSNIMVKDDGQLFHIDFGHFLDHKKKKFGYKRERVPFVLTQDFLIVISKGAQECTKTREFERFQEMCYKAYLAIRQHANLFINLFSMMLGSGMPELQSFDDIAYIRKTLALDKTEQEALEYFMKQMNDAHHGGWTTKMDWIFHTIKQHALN

Compound: COc1ccc(-c2c[nH]c3ncc(-c4cncc(N)c4)cc23)cc1OC
- IC50 [1]: 460 nM

Compound: COc1ccc(-c2c[nH]c3ncc(-c4cnc(N)c(NS(=O)(=O)N5CCOCC5)c4)cc23)cc1OC
- Activity (T47D [3]): 7.32%
- Activity (T47D [4]): 1.56%
- Activity (T47D [5]): 19.64%
- Activity (T47D [6]): 90.61%
- IC50 (SK-BR-3): 3700 nM
- Activity (T47D [7]): 3.04%
- Activity (HUVEC [8]): Dose-dependent effect
- IC50 (T47D [2]): 700 nM
- Activity (T47D [9]): 0.96%
- Activity (T47D [10]): 1.52%
- Activity (HUVEC [11]): Dose-dependent effect
- Activity (T47D [12]): 28.24%
- Activity (T47D [13]): 2.86%
- Activity (T47D [14]): 4.98%
- Activity (T47D [15]): 47.5%
- Activity (T47D [16]): 94.44%

Compound: CC(=O)c1c[nH]c2ncc(-c3cnc(N)c(NS(=O)(=O)N4CCOCC4)c3)cc12
- IC50 [1]: 730 nM

Compound: CS(=O)(=O)Nc1cccc(-c2c[nH]c3ncc(-c4cncc(NS(=O)(=O)c5ccccc5)c4)cc23)c1
- IC50 [1]: 950 nM

Compound: COc1ccc(-c2c[nH]c3ncc(-c4cccc(NS(=O)(=O)c5ccccc5)c4)cc23)cc1OC
- IC50 [1]: 1600 nM

Compound: CC(=O)c1c[nH]c2ncc(-c3cncc(NS(=O)(=O)c4ccccc4)c3)cc12
- IC50 [1]: 620 nM

Compound: O=S(=O)(Nc1cncc(-c2cnc3[nH]ccc3c2)c1)c1ccccc1
- IC50 [1]: 5200 nM

Other lines, results leading:

- IC50 [1]: 27 nM
Compound: N#Cc1cccc(-c2c[nH]c3ncc(-c4cncc(NS(=O)(=O)c5ccc(F)cc5F)c4)cc23)c1

- IC50 [1]: 12 nM
- IC50 (SK-BR-3): 22000 nM
- IC50 (T47D [2]): 8500 nM
Compound: COc1ccc(-c2c[nH]c3ncc(-c4cncc(NS(=O)(=O)c5ccccc5)c4)cc23)cc1OC

- IC50 [1]: 12 nM
- IC50 (SK-BR-3): 12000 nM
- IC50 (T47D [2]): 3600 nM
- IC50 (MCF7): 6800 nM
Compound: O=S(=O)(Nc1cncc(-c2cnc3[nH]cc(-c4cccnc4)c3c2)c1)c1ccccc1

- IC50 [1]: 31 nM
Compound: N#Cc1cccc(-c2c[nH]c3ncc(-c4cncc(NS(=O)(=O)c5ccccc5)c4)cc23)c1

- IC50 [1]: 3 nM
Compound: COc1ccc(-c2c[nH]c3ncc(-c4cnc(N)c(NS(=O)(=O)c5ccc(F)cc5F)c4)cc23)cc1OC

- IC50 [1]: 130 nM
Compound: N#Cc1cccc(-c2c[nH]c3ncc(-c4cnc(N)c(NS(=O)(=O)N5CCOCC5)c4)cc23)c1
